Experimental findings from ChEMBL document CHEMBL1126855, “Synthesis and structure-activity relationships of a series of penicillin-derived HIV proteinase inhibitors containing a stereochemically unique peptide isostere” (J Med Chem, 1993) are described below.

What is called IC50 is the point on the concentration scale where inhibition reaches its midpoint. A high value points to weaker potency. In general, EC50 refers to the midpoint of the concentration-response curve. A low value points to higher potency in that assay.

The target of test [1] is Human immunodeficiency virus type 1 protease (Human immunodeficiency virus 1, UniProt Q72874). The test can be described thus: Inhibitory activity against HIV-1 protease. Summed up:
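IC50 against HIV-1 proteinase, from duplicate determinations at each inhibitor concentration, with mean values used for analysis. Results were standardized against a control run in every assay.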

The next test concerns MT4. The test can be described thus: Inhibition of cytopathic effect of HIV-1 in MT-4 cells. In kind it is functional, cell-based. The conditions noted are these: Homo sapiens.

Bounds are passed on as bounds.

In test [1], `CC(C)CNC(=O)C[C@H](O)[C@@H](Cc1ccccc1)NC(=O)[C@@H]1N[C@@H]([C@H](NC(=O)Cc2ccccc2)C(=O)NCc2ccccc2)SC1(C)C` had an IC50 of 2800 nM.
`CC1(C)S[C@H]([C@H](NC(=O)Cc2ccccc2)C(=O)NCc2ccccc2)N[C@H]1C(=O)N[C@H](Cc1ccccc1)[C@H](O)CC(=O)NCCO` returned an IC50 in test [1] of 1100 nM.
`C[C@@H](Cc1ccccc1)NC(=O)[C@@H]1N[C@@H]([C@H](NC(=O)Cc2ccccc2)C(=O)NCc2ccccc2)SC1(C)C` had an IC50 in test [1] of over 180000 nM.
In test [1], `CC1(C)S[C@H]([C@H](NC(=O)Cc2ccccc2)C(=O)NCc2ccccc2)N[C@H]1C(=O)N[C@H](CO)CCc1ccccc1` showed an IC50 of 26000 nM.
In test [1], `CC(C)[C@H](CO)NC(=O)[C@@H]1N[C@@H]([C@H](NC(=O)Cc2ccccc2)C(=O)NCc2ccccc2)SC1(C)C` registered an IC50 of over 4700 nM.
The compound `CC1(C)S[C@H]([C@H](NC(=O)Cc2ccccc2)C(=O)NCc2ccccc2)N[C@H]1C(N)=O` yielded an IC50 in test [1] of over 230000 nM.
In test [1], `CC1(C)S[C@H]([C@H](NC(=O)Cc2ccccc2)C(=O)NCc2ccccc2)N[C@H]1C(=O)N[C@H](Cc1ccccc1)[C@@H](O)CC(=O)NCc1ccccc1` displayed an IC50 of 2900 nM.
Same read-out and setting: in the case of `CC1(C)S[C@H]([C@H](NC(=O)Cc2ccccc2)C(=O)NCc2ccccc2)N[C@H]1C(=O)N[C@H](Cc1ccccc1)[C@@H](O)CC(N)=O` it was 1900 nM.
In turn, `CC1(C)S[C@H]([C@H](NC(=O)Cc2ccccc2)C(=O)NCc2ccccc2)N[C@H]1C(=O)N[C@H](Cc1ccccc1)[C@H](O)CC(=O)NCC(O)CO` (some centres not stated) came in with an IC50 in test [1] of 95 nM. For the same compound, it took 40000 nM to reach a half-maximal effect in the test on MT4 (EC50).
Consider `CC1(C)S[C@H]([C@H](NC(=O)Cc2ccccc2)C(=O)NCc2ccccc2)N[C@H]1C(=O)N[C@H](CO)Cc1ccccc1`, for which the IC50 in test [1] was over 170000 nM.
Consider `CCCCC(CO)NC(=O)[C@@H]1N[C@@H]([C@H](NC(=O)Cc2ccccc2)C(=O)NCc2ccccc2)SC1(C)C` (some centres not stated) [listing 1 of 2 here], for which, in test [1], the IC50 turned out to be 250 nM.
In the case of `C[C@H](CO)NC(=O)[C@@H]1N[C@@H]([C@H](NC(=O)Cc2ccccc2)C(=O)NCc2ccccc2)SC1(C)C`, in test [1], the half-maximal inhibitory concentration (IC50) was over 20000 nM.
`CC1(C)S[C@H]([C@H](NC(=O)Cc2ccccc2)C(=O)NCc2ccccc2)N[C@H]1C(=O)N[C@H](Cc1ccccc1)[C@H](O)CC(=O)NCc1ccccc1` showed an IC50 in test [1] of 4.6 nM. For the same compound, in the test with MT4, the EC50 is 4700 nM.
Turning to `CCCCC(CO)NC(=O)[C@@H]1N[C@@H]([C@H](NC(=O)Cc2ccccc2)C(=O)NCc2ccccc2)SC1(C)C` (some centres not stated) [listing 2 of 2 here], the IC50 in test [1] is over 4600 nM.
`CC1(C)S[C@H]([C@H](NC(=O)Cc2ccccc2)C(=O)NCc2ccccc2)N[C@H]1C(=O)NCC(O)CNC(=O)[C@@H]1N[C@@H]([C@H](NC(=O)Cc2ccccc2)C(=O)NCc2ccccc2)SC1(C)C` displayed an IC50 in test [1] of 5 nM. It took 2600 nM to reach a half-maximal effect with MT4 (EC50).
Taken in the same sequence, the figures for `CC1(C)S[C@H]([C@H](NC(=O)Cc2ccccc2)C(=O)NCc2ccccc2)N[C@H]1C(=O)N[C@H](Cc1ccccc1)[C@H](O)CC(=O)N[C@@H](CO)Cc1ccccc1` were 170 nM and over 100000 nM.
Turning to `CC1(C)S[C@H]([C@H](NC(=O)Cc2ccccc2)C(=O)NCc2ccccc2)N[C@H]1C(=O)NCCCNC(=O)[C@@H]1N[C@@H]([C@H](NC(=O)Cc2ccccc2)C(=O)NCc2ccccc2)SC1(C)C`, in test [1], the IC50 turned out to be 540 nM.
`CC1(C)S[C@H]([C@H](NC(=O)Cc2ccccc2)C(=O)NCc2ccccc2)N[C@H]1C(=O)N[C@@H](CO)Cc1ccccc1` yielded an IC50 in test [1] of 150 nM.
`CC1(C)S[C@H]([C@H](NC(=O)Cc2ccccc2)C(=O)NCc2ccccc2)N[C@H]1C(=O)N[C@@H](CO)CCc1ccccc1` gave an IC50 in test [1] of 25000 nM.
In test [1], `CC1(C)S[C@H]([C@H](NC(=O)Cc2ccccc2)C(=O)NCc2ccccc2)N[C@H]1C(=O)N[C@H](Cc1ccccc1)[C@H](O)CC(=O)NCCCO` showed an IC50 of 54 nM. This compound gave an EC50 in the test on MT4 of 5700 nM.
Compound `CC1(C)S[C@H]([C@H](NC(=O)Cc2ccccc2)C(=O)NCc2ccccc2)N[C@H]1C(=O)NCCO` showed an IC50 in test [1] of 180000 nM.
As for `CC1(C)S[C@H]([C@H](NC(=O)Cc2ccccc2)C(=O)NCc2ccccc2)N[C@H]1C(=O)N[C@H](Cc1ccccc1)[C@H](O)CC(=O)NCCc1ncc[nH]1`, it took 300 nM to reach half-maximal inhibition in test [1] (IC50).
For `C[C@H](Cc1ccccc1)NC(=O)[C@@H]1N[C@@H]([C@H](NC(=O)Cc2ccccc2)C(=O)NCc2ccccc2)SC1(C)C`, the IC50 in test [1] is over 180000 nM.
As for `CC1(C)S[C@H]([C@H](NC(=O)Cc2ccccc2)C(=O)NCc2ccccc2)N[C@H]1C(=O)N[C@H](Cc1ccccc1)[C@H](O)CC(N)=O`, in test [1], the IC50 turned out to be 82 nM. The compound further yielded an EC50 in the test on MT4 of over 100000 nM.
The compound `CCC(C)C(CO)NC(=O)[C@@H]1N[C@@H]([C@H](NC(=O)Cc2ccccc2)C(=O)NCc2ccccc2)SC1(C)C` (some centres not stated) registered an IC50 in test [1] of over 540 nM.
The compound `CC(C)CNC(=O)C[C@@H](O)[C@@H](Cc1ccccc1)NC(=O)[C@@H]1N[C@@H]([C@H](NC(=O)Cc2ccccc2)C(=O)NCc2ccccc2)SC1(C)C` had an IC50 in test [1] of 69 nM. For the same compound, the EC50 in the test on MT4 is over 150000 nM.
The corresponding values for `CC1(C)S[C@H]([C@H](NC(=O)Cc2ccccc2)C(=O)NCc2ccccc2)N[C@H]1C(=O)N[C@H](Cc1ccccc1)[C@H](O)CC(=O)N[C@H](CO)c1ccccc1` are 170 nM and 10600 nM.
The corresponding values for `CC1(C)S[C@H]([C@H](NC(=O)Cc2ccccc2)C(=O)NCc2ccccc2)N[C@H]1C(=O)N[C@H](Cc1ccccc1)C(O)CNC(=O)Cc1ccccc1` (some centres not stated) are 53 nM and over 100000 nM.
`CC1(C)S[C@H]([C@H](NC(=O)Cc2ccccc2)C(=O)NCc2ccccc2)N[C@H]1C(=O)N[C@H](Cc1ccccc1)[C@H](O)CC(=O)N[C@H](CO)Cc1ccccc1` showed an IC50 in test [1] of 220 nM. This compound returned an EC50 with MT4 of over 100000 nM.
The corresponding values for `CC1(C)S[C@H]([C@H](NC(=O)Cc2ccccc2)C(=O)NCc2ccccc2)N[C@H]1C(=O)N[C@H](Cc1ccccc1)[C@H](O)CC(=O)N[C@@H](CO)c1ccccc1` are 190 nM and over 100000 nM.
`CC(C)C[C@H](CO)NC(=O)[C@@H]1N[C@@H]([C@H](NC(=O)Cc2ccccc2)C(=O)NCc2ccccc2)SC1(C)C` displayed an IC50 in test [1] of over 4600 nM.
